Measurements reported in ChEMBL document CHEMBL2434898, “New β-phospholactam as a carbapenem transition state analog: Synthesis of a broad-spectrum inhibitor of metallo-β-lactamases” (Bioorg Med Chem Lett, 2013).
The source made the active and inactive calls. The calls are words filed in the database; no cut-off is given here.

Tests used:
[1] = Activation of metallo-beta-lactamase CcrA (unknown origin) assessed as hydrolysis of nitrocefin at 100 uM by spectrophotometry
In short: (§1)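 Purified metallo-β-lactamases (subclass B1: IMP-1, CcrA, Bla2, NDM-1; B3: L1) were mixed with inhibitor dissolved in DMSO with no pre-incubation before the hydrolysis assay. Activity is reported as percent inhibition.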

[2] = Inhibition of metallo-beta-lactamase L1 (unknown origin) assessed as inhibition of nitrocefin hydrolysis preincubated at 100 before substrate addition by spectrophotometry; settings: TDE = time-dependent effect
[3] = Inhibition of Metallo-beta-lactamase Bla2 (unknown origin) assessed as inhibition of nitrocefin hydrolysis preincubated at 100 uM for 30 mins before substrate addition by spectrophotometry
In short: (§2)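 Each enzyme (IMP-1, CcrA, Bla2, NDM-1 of subclass B1; L1 of B3) was pre-incubated with inhibitor in DMSO for 30 min, then substrate hydrolysis was measured. Results are given as percent inhibition.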

[4] = Inhibition of Metallo-beta-lactamase IMP-1 (unknown origin) assessed as inhibition of nitrocefin hydrolysis preincubated at 100 uM before substrate addition by spectrophotometry; settings: TDE = time-dependent effect
[5] = Activation of metallo-beta-lactamase NDM1 (unknown origin) assessed as hydrolysis of nitrocefin at 100 uM by spectrophotometry; in short: as §1
[6] = Inhibition of metallo-beta-lactamase L1 (unknown origin) assessed as inhibition of nitrocefin hydrolysis preincubated at 100 uM for 30 mins before substrate addition by spectrophotometry; in short: as §2
[7] = Inhibition of Metallo-beta-lactamase CcrA (unknown origin) assessed as inhibition of nitrocefin hydrolysis preincubated at 100 uM before substrate addition by spectrophotometry; settings: TDE = time-dependent effect
[8] = Inhibition of Metallo-beta-lactamase CcrA (unknown origin) assessed as inhibition of nitrocefin hydrolysis preincubated at 100 uM for 30 mins before substrate addition by spectrophotometry; in short: as §2
[9] = Inhibition of Metallo-beta-lactamase IMP-1 (unknown origin) assessed as inhibition of nitrocefin hydrolysis preincubated at 100 uM for 30 mins before substrate addition by spectrophotometry; in short: as §2
[10] = Inhibition of Metallo-beta-lactamase L1 (unknown origin) assessed as inhibition of nitrocefin hydrolysis at 100 uM by spectrophotometry; in short: as §1
[11] = Inhibition of Metallo-beta-lactamase IMP-1 (unknown origin) assessed as inhibition of nitrocefin hydrolysis at 100 uM by spectrophotometry; in short: as §1
[12] = Inhibition of Metallo-beta-lactamase NDM1 (unknown origin) assessed as inhibition of nitrocefin hydrolysis preincubated at 100 uM for 30 mins before substrate addition by spectrophotometry; in short: as §2
[13] = Inhibition of Metallo-beta-lactamase Bla2 (unknown origin) assessed as inhibition of nitrocefin hydrolysis preincubated at 100 uM before substrate addition by spectrophotometry; settings: TDE = time-dependent effect
[14] = Inhibition of Metallo-beta-lactamase Bla2 (unknown origin) assessed as inhibition of nitrocefin hydrolysis at 100 uM by spectrophotometry; in short: as §1
[15] = Inhibition of Metallo-beta-lactamase NDM1 (unknown origin) assessed as inhibition of nitrocefin hydrolysis preincubated at 100 uM before substrate addition by spectrophotometry; settings: TDE = time-dependent effect

With `CC(=O)OC1C2CCC(C(=O)O)N2P1(=O)O` (stereo not given) the Activity [1] was “Active”, the inhibition [2] was “tde” and the inhibition [3] was 94%. For the same molecule, the inhibition [4] was “tde”, the Activity [5] was “Active” and the inhibition [6] was 70%. For the same molecule, the inhibition [7] was “tde”, the inhibition [8] was 69% and the inhibition [9] was 70%. The inhibition [10] was 37%, the inhibition [11] was 48% and the inhibition [12] was 53%. For the same molecule, the inhibition [13] was “tde”, the inhibition [14] was 22% and the inhibition [15] was “tde”.
